Source: ChEMBL document CHEMBL3351567, “Heterodimeric ent-kauranoids from Isodon tenuifolius” (J Nat Prod, 2014)
pIC50: −log10 of the molar value.

Legend:
Type in all cases: functional, cell-based
[1] = Cytotoxicity against human HL60 cells after 48 hrs by MTT assay; conditions: HL-60, 48 h
Outline: (§1)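 Cells grown in RPMI-1640 or DMEM with 10% FBS, 37 °C, 5% CO2. Seeded at 1 × 10^5 cells/mL in 100 μL; adherent lines attached 12 h before dosing, suspension cells seeded at dosing. Compound at various concentrations in triplicate, 48 h. MTT (100 μg) added for 4 h, lysed with 20% SDS–50% DMF, OD 595 nm. IC50 by Reed–Muench method; cisplatin and paclitaxel as positive controls.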

SMMC-7721 = test: Cytotoxicity against human SMMC7721 cells after 48 hrs by MTT assay; conditions: SMMC-7721, 48 h; outline: as §1
A549 = test: Cytotoxicity against human A549 cells after 48 hrs by MTT assay; conditions: A549, 48 h; outline: as §1
MCF7 = test: Cytotoxicity against human MCF7 cells after 48 hrs by MTT assay; conditions: MCF7, 48 h; outline: as §1
SW480 = test: Cytotoxicity against human SW480 cells after 48 hrs by MTT assay; conditions: SW480, 48 h; outline: as §1

Compound	pIC50 [1]	pIC50 (SMMC-7721)	pIC50 (A549)	pIC50 (MCF7)	pIC50 (SW480)
CC(=O)O[C@H]1C[C@@H]2C[C@@]3(C4=C2CC[C@@]2(O4)C(=O)[C@]45C[C@H]2C[C@H](OC(C)=O)[C@H]4[C@]2(C)[C@@H](OC(C)=O)C[C@H](O)C(C)(C)[C@H]2C(=O)[C@@H]5OC(C)=O)[C@@H]1[C@]1(C)[C@@H](OC(C)=O)C[C@H](OC(C)=O)C(C)(C)[C@H]1C(=O)[C@@H]3O	5.34	5.00	< 5.00	5.38	5.40
CC(=O)O[C@H]1C[C@@H]2C[C@@]3(C(=O)[C@]24CCC2=C(O4)[C@]45C[C@H]2C[C@H](OC(C)=O)[C@H]4[C@]2(C)[C@@H](OC(C)=O)C[C@H](O)C(C)(C)[C@H]2C(=O)[C@@H]5OC(C)=O)[C@@H]1[C@]1(C)[C@@H](OC(C)=O)C[C@H](OC(C)=O)C(C)(C)[C@H]1C(=O)[C@@H]3O	< 5.00	< 5.00	< 5.00	< 5.00	< 5.00
CC(=O)O[C@H]1C[C@@H]2C[C@@]3(C(=O)[C@]24CCC2=C(O4)[C@]45C[C@H]2C[C@H](OC(C)=O)[C@H]4[C@]2(C)[C@@H](OC(C)=O)C[C@H](O)C(C)(C)[C@H]2C(=O)[C@@H]5O)[C@@H]1[C@]1(C)[C@@H](OC(C)=O)C[C@H](O)C(C)(C)[C@H]1C(=O)[C@@H]3O	< 5.00	< 5.00	< 5.00	< 5.00	< 5.00
CC(=O)O[C@H]1C[C@@H]2C[C@@]3(C(=O)[C@]24CCC2=C(O4)[C@@]45CC(=O)[C@@H]6C(C)(C)[C@@H](OC(C)=O)C[C@H](O)[C@@]6(C)[C@@H]4C(=O)C[C@@H]2C5)[C@@H]1[C@]1(C)[C@@H](OC(C)=O)C[C@H](O)C(C)(C)[C@H]1C(=O)[C@@H]3OC(C)=O	< 5.00	< 5.00	< 5.00	< 5.00	< 5.00
CC(=O)O[C@H]1C[C@@H]2C[C@@]3(C(=O)[C@]24CCC2=C(O4)[C@]45C[C@H]2C[C@H](OC(C)=O)[C@H]4[C@]2(C)[C@@H](OC(C)=O)C[C@H](O)C(C)(C)[C@H]2[C@@H](O)[C@@H]5O)[C@@H]1[C@]1(C)[C@@H](OC(C)=O)C[C@H](O)C(C)(C)[C@H]1[C@@H](O)[C@@H]3O	< 5.00	< 5.00	< 5.00	< 5.00	< 5.00
CC(=O)O[C@H]1C[C@@H]2C[C@@]3(C(=O)[C@H]2C[C@]2(CO)C(=O)[C@]45C[C@H]2C[C@H](OC(C)=O)[C@H]4[C@]2(C)[C@@H](OC(C)=O)C[C@H](O)C(C)(C)[C@H]2C(=O)[C@@H]5O)[C@@H]1[C@]1(C)[C@@H](OC(C)=O)C[C@H](O)C(C)(C)[C@H]1C(=O)[C@@H]3O	< 5.00	< 5.00	< 5.00	< 5.00	< 5.00
COC[C@@]1(C[C@@H]2C(=O)[C@]34C[C@H]2C[C@H](OC(C)=O)[C@H]3[C@]2(C)[C@@H](OC(C)=O)C[C@H](O)C(C)(C)[C@H]2C(=O)[C@@H]4O)C(=O)[C@]23C[C@H]1C[C@H](OC(C)=O)[C@H]2[C@]1(C)[C@@H](OC(C)=O)C[C@H](O)C(C)(C)[C@H]1C(=O)[C@@H]3O	< 5.00	< 5.00	< 5.00	< 5.00	< 5.00
COC[C@@]1(C[C@@H]2C(=O)[C@]34C[C@H]2C[C@H](OC(C)=O)[C@H]3[C@]2(C)[C@@H](OC(C)=O)C[C@H](O)C(C)(C)[C@H]2C(=O)[C@@H]4O)C(=O)[C@]23C[C@H]1C[C@H](OC(C)=O)[C@H]2[C@]1(C)[C@@H](OC(C)=O)C[C@H](O)C(C)(C)[C@H]1C(=O)[C@H]3O	< 5.00	< 5.00	< 5.00	< 5.00	< 5.00
COC[C@@]1(C[C@@H]2C(=O)[C@]34C[C@H]2C[C@H](OC(C)=O)[C@H]3[C@]2(C)[C@@H](OC(C)=O)C[C@H](O)C(C)(C)[C@H]2C(=O)[C@@H]4O)C(=O)[C@]23C[C@H]1C[C@H](O)[C@H]2[C@@]1(C)[C@H](C(=O)[C@@H]3O)C(C)(C)[C@@H](O)C[C@@H]1O	< 5.00	< 5.00	< 5.00	< 5.00	< 5.00
COC[C@@]1(C[C@@H]2C(=O)[C@]34C[C@H]2C[C@H](OC(C)=O)[C@H]3[C@@]2(C)[C@H](C(=O)[C@@H]4O)C(C)(C)[C@@H](O)C[C@@H]2O)C(=O)[C@]23C[C@H]1C[C@H](OC(C)=O)[C@H]2[C@]1(C)[C@@H](OC(C)=O)C[C@H](O)C(C)(C)[C@H]1C(=O)[C@@H]3O	< 5.00	< 5.00	< 5.00	< 5.00	< 5.00
CC(=O)O[C@H]1C[C@@H]2C[C@@]3(C(=O)[C@]24CC[C@@]42C(=O)[C@]45C[C@H]2C[C@H](OC(C)=O)[C@H]4[C@]2(C)[C@@H](OC(C)=O)C[C@H](O)C(C)(C)[C@H]2C(=O)[C@@H]5O)[C@@H]1[C@]1(C)[C@@H](OC(C)=O)C[C@H](OC(C)=O)C(C)(C)[C@H]1C(=O)[C@@H]3OC(C)=O	< 5.00	< 5.00	< 5.00	< 5.00	< 5.00
CC(=O)O[C@H]1C[C@@H]2C[C@@]3(CC(=O)[C@@H]4C(C)(C)[C@@H](O)C[C@H](OC(C)=O)[C@@]4(C)[C@H]13)C(=O)[C@]21CC[C@@]12C(=O)[C@]13C[C@H]2C[C@H](OC(C)=O)[C@H]1[C@]1(C)[C@@H](OC(C)=O)C[C@H](O)C(C)(C)[C@H]1C(=O)[C@@H]3OC(C)=O	< 5.00	< 5.00	< 5.00	< 5.00	< 5.00
CC(=O)O[C@H]1C(=O)[C@@]2(C)[C@H]([C@H](OC(=O)c3ccccc3)[C@]3(O)C[C@H](OC(=O)[C@H](O)[C@@H](NC(=O)c4ccccc4)c4ccccc4)C(C)=C1C3(C)C)[C@]1(OC(C)=O)CO[C@@H]1C[C@@H]2O [PACLITAXEL]	> 8.10	> 8.10	> 8.10	> 8.10	–
